Bioassay records from PubChem.
A selection: hits, their analogues and other compounds. The true share with any hit is near 12%.
Wee1 stabilizer: inhibitors of human Wee1 degradation. 220,000 compounds, 1.2% hits. reporter increase, % at 5 µM. P30291. HeLa Luc-Wee1K328M stability, luciferase luminescence; 100% = proteasome inhibitor MG132 effect;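 active = activation above the mean of all tested compounds plus 3 SD, set per screening run, cut at about 8.8% in these data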;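 also: cells exposed to compound for 20 h before luminescence read; 0% = DMSO alone and 100% = MG132 at 30 µM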
Target sequence (P30291 whole entry K328M): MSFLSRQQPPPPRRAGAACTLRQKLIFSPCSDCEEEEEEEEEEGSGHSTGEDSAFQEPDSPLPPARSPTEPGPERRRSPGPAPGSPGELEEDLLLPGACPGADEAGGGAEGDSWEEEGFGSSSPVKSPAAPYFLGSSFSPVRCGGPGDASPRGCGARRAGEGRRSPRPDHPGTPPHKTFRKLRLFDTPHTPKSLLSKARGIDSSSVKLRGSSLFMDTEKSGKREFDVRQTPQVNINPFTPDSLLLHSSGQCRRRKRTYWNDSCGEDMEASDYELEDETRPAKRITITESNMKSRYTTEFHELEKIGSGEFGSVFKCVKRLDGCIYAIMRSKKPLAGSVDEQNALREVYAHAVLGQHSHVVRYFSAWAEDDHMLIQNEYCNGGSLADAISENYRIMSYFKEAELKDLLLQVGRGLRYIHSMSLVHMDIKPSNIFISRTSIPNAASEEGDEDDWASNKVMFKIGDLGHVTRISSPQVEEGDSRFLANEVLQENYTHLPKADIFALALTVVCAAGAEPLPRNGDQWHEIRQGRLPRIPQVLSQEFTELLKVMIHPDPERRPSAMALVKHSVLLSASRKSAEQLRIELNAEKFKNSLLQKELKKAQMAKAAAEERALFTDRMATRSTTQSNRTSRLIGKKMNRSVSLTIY
PKD1 kinase inh: inhibitors of human PKD1 kinase; 200,000 compounds, 0.056% hits; PKD1 kinase fluorescence polarization assay; inhibition, % (no concentration beside the values); Q15139
Rad51 HR inh: Rad51 (human) homologous recombination inhibition; hRad51 DNA strand exchange, fluorescence dequenching; 200,000 compounds, 0.085% hits; Q06609; inhibition, % at 10 µM;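 active = inhibition above 40% at the single screening dose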;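 also: 0% = DMSO control wells and 100% = blanks with heterologous ssDNA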
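material = hRad51 filaments on single-stranded DNA | reagent = Donor/quencher-labelled 47-bp dsDNA substrate | compound = 10 µM final, single point | schedule = strand-exchange reaction 15 min at room temperature | measured by = fluorescein emission 520 nm, excitation 485 nm | read-out basis = % inhibition versus plate control and blank means | benchmarks = plate controls and plate blanks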
CHOP inh: blocks CHOP induction under ER stress | CHO-K1 CHOP-promoter luciferase, tunicamycin-induced, 15-18 h | 220,000 compounds, 3.8% hits | inhibition, % at 10 µM;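 active = compounds that reduced the stress-induced luciferase reporter signal by more than about 70% of percent inhibition, limit read from the data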;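 also: 0% = tunicamycin plus vehicle and 100% = wells without tunicamycin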
L major viab: reduces viability of Leishmania major promastigotes. resazurin fluorescence viability. inhibition, % at 10 µM. 200,000 compounds, 9% hits;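 also: promastigotes grown with compound for 44 hours at 28 °C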
Arbovirus inh: blocks arbovirus infection; AID 1251; inhibition, % at 10 µM; 200,000 compounds, 0.37% hits; arbovirus infection cell-based antiviral screen; in the data active = inhibition above about 30%
Active calls of the source: *; . = no result shown. Rule as the data show it, unless noted: active = inhibition above about 50%; inactive = the rest.

SMILES	Wee1 stabilizer	PKD1 kinase inh	Rad51 HR inh	CHOP inh	L major viab	Arbovirus inh
C[n+]1ccc(/C=C/c2ccc(Br)cc2)cc1	-2	0	.	-19	86*	-8
COc1cccc(C(=O)OCCN2CCOCC2)c1	5	4	-5	0	-4	4
COc1ccc(CN2C(=O)c3c(c(C)n(C)c3C)C2C(=O)NC2CCC(C)CC2)cc1 (stereo unspecified)	1	-6	-3	13	9	2
N#C/C(=C\c1cc2ccccc2nc1N1CCOCC1)C(=O)Nc1ccc(N2CCOCC2)cc1	-3	4	-9	40	3	5
CCC12CN(C(=O)c3ccc(C)cc3)CC(CC)(CN(C(=O)c3ccc(C)cc3)C1)C2=O	2	-2	1	18	52*	-1
CN(Cc1ccccc1)Cc1nc2scc(-c3ccccc3)c2c(=O)[nH]1	-3	10	.	9	-1	9
Cc1nc2ccccc2c(C)c1C(=O)c1ccccc1	-2	-3	25	15	-4	6
CS(=O)(=O)c1ccc(C(=O)NC2CCCc3ccccc32)cc1 (stereo unspecified)	-2	-5	1	-15	1	7
CSc1ccc(/C=N/N2CCN(Cc3ccccc3)CC2)cc1	2	0	13	12	-4	-11
O=[N+]([O-])c1ccc(NCCNS(=O)(=O)c2ccccc2)c(C(F)(F)F)c1	0	-3	-5	-9	79*	-1
CC(C)OC(=O)c1c(NC(=O)Cn2cnc([N+](=O)[O-])n2)sc2c1CCCC2	-1	5	2	93*	85*	-4
CC(=O)Nc1ccc(C(=S)NCCCO)cc1	2	-1	1	4	-7	1
O=C(COc1ccc(Br)cc1CNCCc1ccccc1)NCc1ccccc1	0	1	-25	-4	88*	-24
O=C(NC1CC2CCCC(C1)N2Cc1ccccc1)C1CCCCC1 (stereo unspecified)	-2	7	10	1	84*	-3
CCOC(=O)c1c(Cc2ccccc2)c[nH]c1C	1	2	-16	-4	5	4
CC1CC(NC(=O)/C=C/C(=O)O)CC(C)(C)C1 (stereo unspecified)	-4	.	-8	14	.	.
CCc1nnc(NC(=O)C2Cc3ccccc3CN2S(=O)(=O)c2cccs2)s1 (stereo unspecified)	1	-3	8	7	53*	-2
Cc1cccc(NC(=O)c2ccc(CN3CCc4ccccc4C3)cc2)c1C	2	-6	-15	3	57*	0
Cc1ccc(NC(=S)Nc2cc(-c3ccccc3)[nH]n2)cc1Cl	0	2	25	84*	0	10
CC(C)(C)C(=O)Nc1nnc(CC(=O)NCc2ccccc2)s1	0	-6	13	18	-5	-5
CCOc1ccc(/C=N/NC(=O)CNC(=O)c2ccc(S(=O)(=O)N3CCOCC3)cc2)cc1	1	-5	4	22	7	-4
CC(Oc1ccc(Cl)cc1Cl)C(=O)NCCCN1CCOCC1 (stereo unspecified)	2	-6	4	-22	90*	-4
COc1cccc(C(=O)NC(=S)Nc2ccc(N(C)C)cc2)c1	2	4	3	-2	-2	-12
O=C(CCCCCNc1nc(=S)[nH]c2ccccc12)NCCc1c[nH]c2ccccc12	-2	12	.	44	13	-2
Cc1cc(C)n(-c2nc3ccccc3nc2Nc2ccc3c(c2)OCO3)n1	-2	0	-3	-11	27	9
SMILES	Wee1 stabilizer	PKD1 kinase inh	Rad51 HR inh	CHOP inh	L major viab	Arbovirus inh
COc1ccc(NC(=O)/C(=C/c2cccnc2)NC(=O)c2cccs2)cc1	6	-1	.	26	-3	-4
Cc1cccc(-n2nc(C(=O)c3ccco3)cc(-c3nc4ccccc4[nH]3)c2=N)c1	2	-5	-2	-135	100*	-12
O=C(COc1ccccc1)Nc1ccccc1Cl	0	9	34	-15	-3	-1
CCOC(=O)c1cc2c(=O)n3cccc(C)c3nc2n(C)c1=N	0	-13	.	-19	98*	-13
CN(C)S(=O)(=O)N1CCN(CC(O)COc2ccc(C(=O)c3ccccc3)cc2)CC1 (stereo unspecified)	-3	-1	-6	58	93*	7
Oc1c(Cl)cc(Cl)cc1/C=C/c1ccc2cccc(O)c2n1	0	2	-38	18	46	13
Cn1c(NCc2ccco2)nc2c1c(=O)n(Cc1ccc(Cl)cc1Cl)c(=O)n2C	0	-2	7	88*	-5	-6
Cc1cc(C)n(-c2cccc(F)n2)n1	2	-2	4	14	0	7
CCCOc1ccc(/C=N\NC(=O)CCc2n[nH]c(=O)[nH]c2=O)cc1OC	9.6*	4	-5	-4	-7	8
OC(CN(c1ccccc1)c1ccccc1)Cn1cnc2ccccc21 (stereo unspecified)	1	0	.	92*	26	9
CCOC(=O)c1cccc2c1-c1ccccc1/C2=N/O	-2	27	1	82*	19	13
O=C(O)C1CCCCC1C(=O)Nc1nc(-c2ccc(Cl)s2)cs1 (stereo unspecified)	2	-1	-4	4	3	38*
CCOC(=O)C1=C(N)N(c2ccccc2)C2=C(C(=O)CCC2)C1c1cccnc1 (stereo unspecified)	-1	-3	.	-51	72*	8
O=C(Nc1ccc(Oc2ccc(NC(=O)c3ccco3)c(NC(=O)c3ccco3)c2)cc1)c1ccco1	-1	-3	-3	40	98*	-16
O=C(O)COc1ccc2oc3ccccc3c2c1	-1	-8	-4	-2	-4	4
CCOC(=O)c1c(NC(=O)c2ccccc2Cl)sc2c1CCc1ccccc1-2	3	-5	.	-33	-4	3
COc1ccc(C)cc1S(=O)(=O)Nc1cccc(Cl)c1	0	0	-3	65	99*	5
CC(C)N(C(=O)COC(=O)c1ccccc1C(=O)c1ccc(Cl)c([N+](=O)[O-])c1)C(C)C	4	5	5	-26	32	0
CC(=O)NCCc1nc2ccccc2n1Cc1cc(C)ccc1C	-1	.	.	-5	.	.
COc1cc(Cl)cc(/C=N/NC(N)=O)c1O	-1	0	25	17	-5	-3
Cc1cccc(CSc2cn(CC(=O)N3CCOCC3)c3ccccc23)c1	2	-7	-3	7	1	1
Cc1ccc(/C=C2/SC(=S)N(CCCC(=O)Nc3ccc(O)cc3)C2=O)cc1	1	-2	.	94*	16	5
Cc1cccc(NC(=S)NC2CC3CCCC(C2)N3Cc2cccs2)c1 (stereo unspecified)	-1	-2	2	11	89*	-4
CCC(=O)Nc1ccc(C(=O)CSc2nc3ccc(C)cc3[nH]2)cc1	1	15	0	11	0	-5
C=CCN(CC(O)c1cccc([N+](=O)[O-])c1)C(C)CCc1ccccc1 (stereo unspecified)	-4	.	.	10	.	.
